Experimental data from ChEMBL document CHEMBL1129298, “Nonpeptide angiotensin II receptor antagonists: synthesis, biological activities, and structure-activity relationships of imidazole-5-carboxylic acids bearing alkyl, alkenyl, and hydroxyalkyl substituents at the 4-position and their related compounds” (J Med Chem, 1996).
Where “and” joins values, the source holds several entries; their conditions need not be identical. Identical values can stand only once.

Legend:
[1] = biological target: T1, Type-1 angiotensin II receptor (Bos taurus, UniProt P25104); test: In vitro for inhibition of [125I]-angiotensin II (0.1 nM) binding to angiotensin II receptor type 1 in membrane fractions of bovine adrenal cortex; format: tissue-based
T1 sequence (P25104 whole entry): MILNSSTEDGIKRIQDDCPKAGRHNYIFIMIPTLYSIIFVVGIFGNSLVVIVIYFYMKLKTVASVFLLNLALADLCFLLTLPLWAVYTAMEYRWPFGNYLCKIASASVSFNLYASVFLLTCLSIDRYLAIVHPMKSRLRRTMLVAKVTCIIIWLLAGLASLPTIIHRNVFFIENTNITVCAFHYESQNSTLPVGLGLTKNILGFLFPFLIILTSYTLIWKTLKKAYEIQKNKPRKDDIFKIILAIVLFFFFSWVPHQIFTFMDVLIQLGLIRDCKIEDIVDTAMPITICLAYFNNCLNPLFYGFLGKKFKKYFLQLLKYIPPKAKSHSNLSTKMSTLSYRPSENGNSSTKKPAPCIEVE

[2] = biological target: Angiotensin II receptor (Rattus norvegicus) (UniProt P29089+P25095+P35351); test: In vivo inhibitory activity against angiotensin II induced pressor response in anesthetized normotensive rats; format: functional, organism-based
In short: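 Male Wistar-Imamichi rats (300–400 g) under inactin (100 mg/kg ip), with femoral arterial and venous cannulae. AII 50 ng/kg iv every 10 min until responses were constant. Compound in DMSO was then given iv and AII re-injected 2 min later.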

Rattus norvegicus [3] = test: Inhibitory activity against AII-Induced Pressor response at 10 mg/Kg at 3 hour; format: functional
In short: (§1)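 Male Wistar-Imamichi rats (300–400 g) cannulated under pentobarbital (50 mg/kg ip), fasted 24 h, tested conscious the next day. AII 50 ng/kg iv was repeated until constant, then compound in 50% aqueous DMF given orally. AII was repeated over 8 h, and mean blood pressure response inhibition (%) was recorded at 1, 3, 6 h. n = 3–5.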

Rattus norvegicus [4] = test: Inhibitory activity against AII-Induced Pressor response at 10 mg/Kg at 6 hour; format: functional; in short: as §1
Rattus norvegicus [5] = test: Inhibitory activity against AII-Induced Pressor response at 3 mg/Kg at 1 hr; format: functional; in short: as §1
Rattus norvegicus [6] = test: Inhibitory activity against AII-Induced Pressor response at 3 mg/Kg at 3 hour; format: functional; in short: as §1
Rattus norvegicus [7] = test: Inhibitory activity against AII-Induced Pressor response at 3 mg/Kg at 6 hour; format: functional; in short: as §1
Rattus norvegicus [8] = test: Inhibitory activity against AII-Induced Pressor response at 1 mg/Kg at 1 hr; format: functional; in short: as §1
Rattus norvegicus [9] = test: Inhibitory activity against AII-Induced Pressor response at 1 mg/Kg at 3 hour; format: functional; in short: as §1
Rattus norvegicus [10] = test: Inhibitory activity against AII-Induced Pressor response at 1 mg/Kg at 6 hour; format: functional; in short: as §1
Rattus norvegicus [11] = test: Inhibitory activity against AII-Induced Pressor response at 10 mg/Kg at 1 hr; format: functional; in short: as §1
Rattus norvegicus [12] = test: Inhibitory activity against AII-Induced Pressor response at 1 mg/kg at 1 hr; format: functional; in short: as §1
Rattus norvegicus [13] = test: Inhibitory activity against AII-Induced Pressor response at 1 mg/kg at 3 hour; format: functional; in short: as §1
Rattus norvegicus [14] = test: Inhibitory activity against AII-Induced Pressor response at 1 mg/kg at 6 hour; format: functional; conditions: for inhibition in vivo at 1 mg/kg: Rattus norvegicus, 6 h; in short: as §1
Rattus norvegicus [15] = test: Inhibitory activity against AII-Induced Pressor response at 0.3 mg/Kg at 1 hr; format: functional; in short: as §1
Rattus norvegicus [16] = test: Inhibitory activity against AII-Induced Pressor response at 0.3 mg/Kg at 3 hr; format: functional; in short: as §1
Rattus norvegicus [17] = test: Inhibitory activity against AII-Induced Pressor response at 0.3 mg/Kg at 3 hour; format: functional; in short: as §1
Rattus norvegicus [18] = test: Inhibitory activity against AII-Induced Pressor response at 0.3 mg/Kg at 6 hour; format: functional; in short: as §1

## CCCc1nc(C)c(C(=O)O)n1Cc1ccc(-c2ccccc2-c2nn[nH]n2)cc1
[1]
  IC50: 11 nM
[2]
  ID50: 0.028 mg/kg

## CCCCc1nc(Cl)c(C(=O)O)n1Cc1ccc(-c2ccccc2-c2nn[nH]n2)cc1 [CARBOXYLIC ACID METABOLITE]
[2]
  ID50: 0.1 mg/kg
Rattus norvegicus [3]
  inhibition in vivo at 10 mg/kg: 93%
Rattus norvegicus [4]
  inhibition in vivo at 10 mg/kg: 89%
Rattus norvegicus [5]
  inhibition in vivo at 3 mg/kg: 81%
Rattus norvegicus [6]
  inhibition in vivo at 3 mg/kg: 81%
Rattus norvegicus [7]
  inhibition in vivo at 3 mg/kg: 81%
Rattus norvegicus [8]
  inhibition in vivo at 1 mg/kg: 74%
Rattus norvegicus [9]
  inhibition in vivo at 1 mg/kg: 72%
Rattus norvegicus [10]
  inhibition in vivo at 1 mg/kg: 70%
Rattus norvegicus [11]
  inhibition in vivo at 10 mg/kg: 89%

## CCCc1nc(C(O)(CC)CC)c(C(=O)O)n1Cc1ccc(-c2ccccc2C(=O)O)cc1
[1]
  IC50: 110 nM
[2]
  ID50: 0.11 mg/kg

## CCCc1nc(C(C)(C)O)c(C(=O)OCC)n1Cc1ccc(-c2ccccc2C(=O)O)cc1
[1]
  IC50: 600 nM
[2]
  ID50: 1.2 mg/kg
Rattus norvegicus [3]
  inhibition in vivo at 10 mg/kg: 70%
Rattus norvegicus [4]
  inhibition in vivo at 10 mg/kg: 75%
Rattus norvegicus [5]
  inhibition in vivo at 3 mg/kg: 26%
Rattus norvegicus [6]
  inhibition in vivo at 3 mg/kg: 28%
Rattus norvegicus [7]
  inhibition in vivo at 3 mg/kg: 25%
Rattus norvegicus [11]
  inhibition in vivo at 10 mg/kg: 40%

## CCCc1nc(C(C)C)c(C(=O)O)n1Cc1ccc(-c2ccccc2-c2nnn[nH]2)cc1
[1]
  IC50: 46 nM

## CCCCc1nc(C(C)(C)O)c(C(=O)O)n1Cc1ccc(-c2ccccc2C(=O)O)cc1
[1]
  IC50: 30 nM
[2]
  ID50: 0.066 mg/kg

## CCCc1nc(C(=O)O)c(C(=O)O)n1Cc1ccc(-c2ccccc2-c2nn[nH]n2)cc1
[2]
  ID50: 0.031 mg/kg

## CCCc1nc(C(C)(O)CC)c(C(=O)O)n1Cc1ccc(-c2ccccc2C(=O)O)cc1 (stereo not given)
[1]
  IC50: 51 nM
[2]
  ID50: 0.074 mg/kg

## CCCc1nc(C(=O)O)c(CO)n1Cc1ccc(-c2ccccc2-c2nn[nH]n2)cc1
[1]
  IC50: 4600 nM
[2]
  ID50: 1.7 mg/kg

## CCCCc1nc(Cl)c(CO)n1Cc1ccc(-c2ccccc2C(=O)O)cc1
[2]
  ID50: 2.3 mg/kg

## CCCc1ncc(C(=O)O)n1Cc1ccc(-c2ccccc2C(=O)O)cc1
[1]
  IC50: 60 nM
[2]
  ID50: 0.22 mg/kg

## CCCc1nc(C(=O)O)c(C(=O)O)n1Cc1ccc(-c2ccccc2C(=O)O)cc1
[2]
  ID50: 0.67 mg/kg

## CCCc1nc(CO)c(C(=O)O)n1Cc1ccc(-c2ccccc2C(=O)O)cc1
[2]
  ID50: 0.069 mg/kg

## CCCc1nc(C(C)(C)O)c(C(=O)OCOC(=O)C(C)(C)C)n1Cc1ccc(-c2ccccc2C(=O)O)cc1
Rattus norvegicus [12]
  inhibition in vivo at 1 mg/kg: 52%
Rattus norvegicus [13]; 1 mg/kg
  Inhibition: 61% and 85%
Rattus norvegicus [14]
  inhibition in vivo at 1 mg/kg: 75%
Rattus norvegicus [14]; dose 3 mg/kg, in the assay text read “3 mg/kg” for “1 mg/kg”
  Inhibition: 87%
Rattus norvegicus [5]
  inhibition in vivo at 3 mg/kg: 85%
Rattus norvegicus [15]
  inhibition in vivo at 0.3 mg/kg: 43%
Rattus norvegicus [16]
  inhibition in vivo at 0.3 mg/kg: 32%

## CCCc1nc(C(C)(C)O)c(C(=O)O)n1Cc1ccc(-c2ccccc2-c2nnn[nH]2)cc1 [OLMESARTAN]
[1]
  IC50: 8.1 nM
[2]
  ID50: 0.0079 mg/kg
Rattus norvegicus [15]
  inhibition in vivo at 0.3 mg/kg: 83%
Rattus norvegicus [17]
  inhibition in vivo at 0.3 mg/kg: 77%
Rattus norvegicus [18]
  inhibition in vivo at 0.3 mg/kg: 78%
Rattus norvegicus [8]
  inhibition in vivo at 1 mg/kg: 98%
Rattus norvegicus [9]
  inhibition in vivo at 1 mg/kg: 98%
Rattus norvegicus [10]
  inhibition in vivo at 1 mg/kg: 93%

## CCCCc1nc(Cl)c(CO)n1Cc1ccc(-c2ccccc2-c2nnn[nH]2)cc1 [LOSARTAN]
[2]
  ID50: 0.3 mg/kg
Rattus norvegicus [3]
  inhibition in vivo at 10 mg/kg: 77%
Rattus norvegicus [4]
  inhibition in vivo at 10 mg/kg: 85%
Rattus norvegicus [5]
  inhibition in vivo at 3 mg/kg: 38%
Rattus norvegicus [6]
  inhibition in vivo at 3 mg/kg: 35%
Rattus norvegicus [7]
  inhibition in vivo at 3 mg/kg: 65%
Rattus norvegicus [8]
  inhibition in vivo at 1 mg/kg: 12%
Rattus norvegicus [9]
  inhibition in vivo at 1 mg/kg: 12%
Rattus norvegicus [10]
  inhibition in vivo at 1 mg/kg: 32%
Rattus norvegicus [11]
  inhibition in vivo at 10 mg/kg: 69%

## CCCc1nc(C(C)(C)O)c(C(=O)O)n1Cc1ccc(-c2ccccc2C(=O)O)cc1
[1]
  IC50: 28 nM
[2]
  ID50: 0.056 mg/kg
Rattus norvegicus [3]
  inhibition in vivo at 10 mg/kg: 70%
Rattus norvegicus [4]
  inhibition in vivo at 10 mg/kg: 56%
Rattus norvegicus [12]
  inhibition in vivo at 1 mg/kg: 50%
Rattus norvegicus [13]; Rattus norvegicus, 3 h
  inhibition in vivo at 1 mg/kg: 42%
Rattus norvegicus [14]
  inhibition in vivo at 1 mg/kg: 12%
Rattus norvegicus [5]
  inhibition in vivo at 3 mg/kg: 78%
Rattus norvegicus [6]
  inhibition in vivo at 3 mg/kg: 67%
Rattus norvegicus [7]
  inhibition in vivo at 3 mg/kg: 48%
Rattus norvegicus [11]
  inhibition in vivo at 10 mg/kg: 88%

## CCCc1nc(CC)c(C(=O)O)n1Cc1ccc(-c2ccccc2-c2nnn[nH]2)cc1
[1]
  IC50: 12 nM

## CCc1nc(C(C)(C)O)c(C(=O)O)n1Cc1ccc(-c2ccccc2C(=O)O)cc1
[1]
  IC50: 37 nM
[2]
  ID50: 0.3 mg/kg

## C=C(C)c1nc(CCC)n(Cc2ccc(-c3ccccc3-c3nnn[nH]3)cc2)c1C(=O)O
[1]
  IC50: 50 nM

## CCCc1nc(CC)c(C(=O)O)n1Cc1ccc(-c2ccccc2C(=O)O)cc1
[1]
  IC50: 100 nM
[2]
  ID50: 0.27 mg/kg

## CCCc1nc(C(C)C)c(C(=O)O)n1Cc1ccc(-c2ccccc2C(=O)O)cc1
[2]
  ID50: 0.14 mg/kg

## CCCc1nc(CC)c(C(=O)O)n1Cc1ccc(-c2ccccc2-c2nn[nH]n2)cc1
[2]
  ID50: 0.019 mg/kg

## CCCc1nc(C(C)O)c(C(=O)O)n1Cc1ccc(-c2ccccc2-c2nnn[nH]2)cc1 (stereo not given)
[1]
  IC50: 4.9 nM
